{"source": "ChEMBL document CHEMBL1134791", "about": "“2- and 3-substituted 1,4-naphthoquinone derivatives as subversive substrates of trypanothione reductase and lipoamide dehydrogenase from Trypanosoma cruzi: synthesis and correlation between redox cycling activities and in vitro cytotoxicity” (J Med Chem, 2001)", "proteins": {"B1": {"name": "Trypanothione reductase (Trypanosoma cruzi), P28593 (protein)", "chain": "MMSKIFDLVVIGAGSGGLEAAWNAATLYKKRVAVIDVQMVHGPPFFSALGGTCVNVGCVPKKLMVTGAQYMEHLRESAGFGWEFDRTTLRAEWKKLIAVKDEAVLNINKSYEEMFRDTEGLEFFLGWGSLESKNVVNVRESADPASAVKERLETENILLASGSWPHMPNIPGIEHCISSNEAFYLPEPPRRVLTVGGGFISVEFAGIFNAYKPKDGQVTLCYRGEMILRGFDHTLREELTKQLTANGIQILTKENPAKVELNADGSKSVTFESGKKMDFDLVMMAIGRSPRTKDLQLQNAGVMIKNGGVQVDEYSRTNVSNIYAIGDVTNRVMLTPVAINEAAALVDTVFGTNPRKTDHTRVASAVFSIPPIGTCGLIEEVASKRYEVVAVYLSSFTPLMHNISGSKYKTFVAKIITNHSDGTVLGVHLLGDNAPEIIQGVGICLKLNAKISDFYNTIGVHPTSAEELCSMRTPSYYYVKGEKMEKPSEASL"}}, "key": {"[1]": {"substrate": "CC1=C(CCC(=O)NCCCCNCCCNC(=O)CCC2=C(C)C(=O)c3cccc(O)c3C2=O)C(=O)c2c(O)cccc2C1=O", "experiment": "(§1) The Michaelis-Menten constant for NADPH oxidation by TcTR (Trypanosoma cruzi trypanothione reductase)", "procedure,_shortened": "(§2)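 Recombinant TcTR (0.6 U) in 20 mM Hepes, 1 mM EDTA, 0.15 M KCl, pH 7.25 at 22 °C, with 200 µM NADPH and naphthoquinone at five concentrations (0–100 µM) in 1% DMSO. NADPH oxidation at 340 nm; intrinsic oxidase rate not subtracted. Km and Vmax from nonlinear Michaelis–Menten fit; kcat and kcat/Km calculated.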"}, "[2]": {"substrate": "CC1=C(CCC(=O)NCCCCNCCCNC(=O)CCC2=C(C)C(=O)c3ccccc3C2=O)C(=O)c2ccccc2C1=O", "experiment": "as §1", "procedure,_shortened": "as §2"}, "[3]": {"substrate": "CC1=C(CCC(=O)NCCCN2CCN(CCCNC(=O)CCC3=C(C)C(=O)c4cccc(O)c4C3=O)CC2)C(=O)c2c(O)cccc2C1=O", "experiment": "as §1", "procedure,_shortened": "as §2"}, "[4]": {"substrate": "CC1=C(CCC(=O)NCCCN2CCN(CCCNC(=O)CCC3=C(C)C(=O)c4ccccc4C3=O)CC2)C(=O)c2ccccc2C1=O", "experiment": "as §1", "procedure,_shortened": "as §2"}, "[5]": {"substrate": "CC1=C(CCC(=O)NCCCNCCCNC(=O)CCC2=C(C)C(=O)c3cccc(O)c3C2=O)C(=O)c2c(O)cccc2C1=O", "experiment": "as §1", "procedure,_shortened": "as §2"}, "[6]": {"substrate": "CC1=C(CCC(=O)NCCCNCCCNC(=O)CCC2=C(C)C(=O)c3ccccc3C2=O)C(=O)c2ccccc2C1=O", "experiment": "as §1", "procedure,_shortened": "as §2"}, "[7]": {"substrate": "CC1=C(CCCC(=O)NCCCCNCCCNC(=O)CCCC2=C(C)C(=O)c3cccc(O)c3C2=O)C(=O)c2c(O)cccc2C1=O", "experiment": "as §1", "procedure,_shortened": "as §2"}, "[8]": {"substrate": "CC1=C(CCCC(=O)NCCCCNCCCNC(=O)CCCC2=C(C)C(=O)c3ccccc3C2=O)C(=O)c2ccccc2C1=O", "experiment": "as §1", "procedure,_shortened": "as §2"}, "[9]": {"substrate": "CC1=C(CCCC(=O)NCCCN2CCN(CCCNC(=O)CCCC3=C(C)C(=O)c4cccc(O)c4C3=O)CC2)C(=O)c2c(O)cccc2C1=O", "experiment": "as §1", "procedure,_shortened": "as §2"}, "[10]": {"substrate": "CC1=C(CCCC(=O)NCCCN2CCN(CCCNC(=O)CCCC3=C(C)C(=O)c4ccccc4C3=O)CC2)C(=O)c2ccccc2C1=O", "experiment": "as §1", "procedure,_shortened": "as §2"}, "[11]": {"substrate": "CC1=C(CCCC(=O)NCCCNCCCNC(=O)CCCC2=C(C)C(=O)c3cccc(O)c3C2=O)C(=O)c2c(O)cccc2C1=O", "experiment": "as §1", "procedure,_shortened": "as §2"}, "[12]": {"substrate": "CC1=C(CCCC(=O)NCCCNCCCNC(=O)CCCC2=C(C)C(=O)c3ccccc3C2=O)C(=O)c2ccccc2C1=O", "experiment": "as §1", "procedure,_shortened": "as §2"}, "[13]": {"substrate": "CC1=C(CCCCC(=O)NCCCCNCCCNC(=O)CCCCC2=C(C)C(=O)c3cccc(O)c3C2=O)C(=O)c2c(O)cccc2C1=O", "experiment": "as §1", "procedure,_shortened": "as §2"}, "[14]": {"substrate": "CC1=C(CCCCC(=O)NCCCCNCCCNC(=O)CCCCC2=C(C)C(=O)c3ccccc3C2=O)C(=O)c2ccccc2C1=O", "experiment": "as §1", "procedure,_shortened": "as §2"}, "[15]": {"substrate": "CC1=C(CCCCC(=O)NCCCN2CCN(CCCNC(=O)CCCCC3=C(C)C(=O)c4cccc(O)c4C3=O)CC2)C(=O)c2c(O)cccc2C1=O", "experiment": "as §1", "procedure,_shortened": "as §2"}, "[16]": {"substrate": "CC1=C(CCCCC(=O)NCCCN2CCN(CCCNC(=O)CCCCC3=C(C)C(=O)c4ccccc4C3=O)CC2)C(=O)c2ccccc2C1=O", "experiment": "as §1", "procedure,_shortened": "as §2"}, "[17]": {"substrate": "CC1=C(CCCCC(=O)NCCCNCCCNC(=O)CCCCC2=C(C)C(=O)c3cccc(O)c3C2=O)C(=O)c2c(O)cccc2C1=O", "experiment": "as §1", "procedure,_shortened": "as §2"}, "[18]": {"substrate": "CC1=C(CCCCC(=O)NCCCNCCCNC(=O)CCCCC2=C(C)C(=O)c3ccccc3C2=O)C(=O)c2ccccc2C1=O", "experiment": "as §1", "procedure,_shortened": "as §2"}, "[19]": {"substrate": "CC1=C(CCCCCC(=O)NCCCCNCCCNC(=O)CCCCCC2=C(C)C(=O)c3cccc(O)c3C2=O)C(=O)c2c(O)cccc2C1=O", "experiment": "as §1", "procedure,_shortened": "as §2"}, "[20]": {"substrate": "CC1=C(CCCCCC(=O)NCCCCNCCCNC(=O)CCCCCC2=C(C)C(=O)c3ccccc3C2=O)C(=O)c2ccccc2C1=O", "experiment": "as §1", "procedure,_shortened": "as §2"}, "[21]": {"substrate": "CC1=C(CCCCCC(=O)NCCCN2CCN(CCCNC(=O)CCCCCC3=C(C)C(=O)c4cccc(O)c4C3=O)CC2)C(=O)c2c(O)cccc2C1=O", "experiment": "as §1", "procedure,_shortened": "as §2"}, "[22]": {"substrate": "CC1=C(CCCCCC(=O)NCCCN2CCN(CCCNC(=O)CCCCCC3=C(C)C(=O)c4ccccc4C3=O)CC2)C(=O)c2ccccc2C1=O", "experiment": "as §1", "procedure,_shortened": "as §2"}, "[23]": {"substrate": "CC1=C(CCCCCC(=O)NCCCNCCCNC(=O)CCCCCC2=C(C)C(=O)c3cccc(O)c3C2=O)C(=O)c2c(O)cccc2C1=O", "experiment": "as §1", "procedure,_shortened": "as §2"}, "[24]": {"substrate": "CC1=C(CCCCCC(=O)NCCCNCCCNC(=O)CCCCCC2=C(C)C(=O)c3ccccc3C2=O)C(=O)c2ccccc2C1=O", "experiment": "as §1", "procedure,_shortened": "as §2"}, "[25]": {"substrate": "CC1=CC(=O)c2c(O)cccc2C1=O", "experiment": "as §1", "procedure,_shortened": "as §2"}, "[26]": {"substrate": "CC1=CC(=O)c2ccccc2C1=O", "experiment": "as §1", "procedure,_shortened": "as §2"}, "[27]": {"substrate": "CC1=C(CCCCC(=O)NCCCN2CCN(CCCNC(=O)CCCCC3=C(C)C(=O)c4cccc(O)c4C3=O)CC2)C(=O)c2c(O)cccc2C1=O", "experiment": "(§3) Vmax is the maximum velocity of the TcTR (Trypanosoma cruzi trypanothione reductase) catalyzed NADH oxidation."}, "[28]": {"substrate": "CC1=C(CCCCCC(=O)NCCCNCCCNC(=O)CCCCCC2=C(C)C(=O)c3ccccc3C2=O)C(=O)c2ccccc2C1=O", "experiment": "as §3"}, "[29]": {"substrate": "CC1=C(CCCC(=O)NCCCNCCCNC(=O)CCCC2=C(C)C(=O)c3cccc(O)c3C2=O)C(=O)c2c(O)cccc2C1=O", "experiment": "Vmax is the maximum velocity of the TcTR (Trypanosoma cruzi trypanothione reductase) catalyzed NADPH oxidation."}, "[30]": {"substrate": "CC1=C(CCCCC(=O)NCCCCNCCCNC(=O)CCCCC2=C(C)C(=O)c3ccccc3C2=O)C(=O)c2ccccc2C1=O", "experiment": "Vmax is the maximum velocity of the TcTR (Trypanosoma cruzi trypanothione reductase) catalyzed NADPH oxidation."}, "[31]": {"substrate": "CC1=C(CCCCC(=O)NCCCNCCCNC(=O)CCCCC2=C(C)C(=O)c3cccc(O)c3C2=O)C(=O)c2c(O)cccc2C1=O", "experiment": "Vmax is the maximum velocity of the TcTR (Trypanosoma cruzi trypanothione reductase) catalyzed NADPH oxidation."}, "[32]": {"substrate": "CC1=CC(=O)c2c(O)cccc2C1=O", "experiment": "Vmax is the maximum velocity of the TcTR (Trypanosoma cruzi trypanothione reductase) catalyzed NADPH oxidation."}}}
{"protein": "B1", "values": [{"measurement": "Km", "setting": "[1]", "value": 48, "unit": "µM"}, {"measurement": "Km", "setting": "[2]", "value": 30, "unit": "µM"}, {"measurement": "Km", "setting": "[3]", "value": 78, "unit": "µM"}, {"measurement": "Km", "setting": "[4]", "value": 14, "unit": "µM"}, {"measurement": "Km", "setting": "[5]", "value": 230, "unit": "µM"}, {"measurement": "Km", "setting": "[6]", "value": 47, "unit": "µM"}, {"measurement": "Km", "setting": "[7]", "value": 93, "unit": "µM"}, {"measurement": "Km", "setting": "[8]", "value": 74, "unit": "µM"}, {"measurement": "Km", "setting": "[9]", "value": 52, "unit": "µM"}, {"measurement": "Km", "setting": "[10]", "value": 12, "unit": "µM"}, {"measurement": "Km", "setting": "[11]", "value": 55, "unit": "µM"}, {"measurement": "Km", "setting": "[12]", "value": 23, "unit": "µM"}, {"measurement": "Km", "setting": "[13]", "value": 20, "unit": "µM"}, {"measurement": "Km", "setting": "[14]", "value": 16, "unit": "µM"}, {"measurement": "Km", "setting": "[15]", "value": 17, "unit": "µM"}, {"measurement": "Km", "setting": "[16]", "value": 16, "unit": "µM"}, {"measurement": "Km", "setting": "[17]", "value": 28, "unit": "µM"}, {"measurement": "Km", "setting": "[18]", "value": 37, "unit": "µM"}, {"measurement": "Km", "setting": "[19]", "value": 37, "unit": "µM"}, {"measurement": "Km", "setting": "[20]", "value": 21, "unit": "µM"}, {"measurement": "Km", "setting": "[21]", "value": 8, "unit": "µM"}, {"measurement": "Km", "setting": "[22]", "value": 12, "unit": "µM"}, {"measurement": "Km", "setting": "[23]", "value": 28, "unit": "µM"}, {"measurement": "Km", "setting": "[24]", "value": 3, "unit": "µM"}, {"measurement": "Km", "setting": "[25]", "value": 15, "unit": "µM"}, {"measurement": "Km", "setting": "[26]", "value": 21, "unit": "µM"}, {"measurement": "Vmax", "setting": "[27]", "value": 5.13, "unit": "µM/min/mg"}, {"measurement": "Vmax", "setting": "[28]", "value": 0.09, "unit": "µM/min/mg"}, {"measurement": "Vmax", "setting": "[29]", "value": 4.29, "unit": "µM/min/mg"}, {"measurement": "Vmax", "setting": "[30]", "value": 1.11, "unit": "µM/min/mg"}, {"measurement": "Vmax", "setting": "[31]", "value": 3.83, "unit": "µM/min/mg"}, {"measurement": "Vmax", "setting": "[32]", "value": 0.31, "unit": "µM/min/mg"}]}
